Data set [1] relates to Punta Toro virus. The experiment in a line: Antiviral activity against Punta Toro virus infected in African green monkey Vero cells assessed as inhibition of virus-induced cytopathic effect after 3 to 6 days by MTS assay. Type of data set: functional, organism-based.
The test system of data set [2] is Sindbis virus. The data set is described as follows: Antiviral activity against Sindbis virus infected in African green monkey Vero cells assessed as inhibition of virus-induced cytopathic effect after 3 to 6 days by MTS assay. Type of data set: functional, organism-based. In general terms: Damage to the host cells serves as the signal in cytopathic effect assays.

In data set [3] the test system is Human alphaherpesvirus 1. The experiment in a line: Antiviral activity against Herpes simplex virus type 1 infected in human HEL299 cells assessed as inhibition of virus-induced cytopathic effect after 3 to 6 days by MTS assay. Type of data set: functional, organism-based.
The nature of data set [4]: Cytotoxicity against human HeLa cells assessed as alterations in normal cell morphology measured after 3 to 6 days by microscopic analysis. It is filed as cell-based. In short, it runs like this:
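Mock-infected HeLa cultures in 2% FCS medium received serial five-fold dilutions […] for 3–6 days at 37 °C. MCC was the lowest concentration giving microscopically visible minimal change in cell morphology (rounding, shrinking, lysis).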

In data set [5] the test system is Influenza A virus. The experiment in a line: Antiviral activity against Influenza A virus (A/Puerto Rico/8/34(H1N1)) infected in MDCK cells assessed as protection against virus-induced reduction in cell viability after 3 to 6 days by MTS assay. It is filed as functional, organism-based. Conditions: A/Puerto Rico/8/1934(H1N1). In short, it runs like this:
(§1)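 MDCK cells seeded at 9000/well and infected one day later (semiconfluent) with 100 CCID50 virus. Medium was FCS-free Ultra MDCK with 2 μg/mL TPCK-trypsin. Serial five-fold compound dilutions (top 100 μM) were added with the virus, followed by 3–6 days at 35 °C. MTS read-out gave % protection versus virus and mock controls. EC50 was interpolated from semi-log curves; mean of two or three experiments.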
(Tetrazolium assays rely on reduction of a dye to a coloured formazan, in cell work by metabolically active cells.)

For data set [6], the system named is MDCK. The experiment in a line: Cytotoxicity against MDCK cells assessed as reduction in cell viability measured after 3 to 6 days by MTS assay. Type of data set: cell-based, Canis lupus familiaris. Conditions: dog. The method in brief: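 Mock-infected MDCK plates were run in parallel (FCS-free Ultra MDCK medium with TPCK-trypsin) with serial five-fold dilutions up to […], 35 °C for 3–6 days. CC50 was interpolated from semi-log dose-response curves; mean of two or three experiments.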

Data set [7] relates to Human respirovirus 3. The data set is described as follows: Antiviral activity against Parainfluenza virus 3 infected in African green monkey Vero cells assessed as inhibition of virus-induced cytopathic effect after 3 to 6 days by MTS assay. It is filed as functional, organism-based.
Data set [8] concerns Respiratory syncytial virus. The experiment in a line: Antiviral activity against Respiratory syncytial virus Long infected in human HeLa cells assessed as inhibition of virus-induced cytopathic effect after 3 to 6 days by MTS based microscopy. It is filed as functional, organism-based.
Data set [9] can be described thus: Cytotoxicity against MDCK cells assessed as alterations in normal cell morphology measured after 3 to 6 days by microscopic analysis. Type of data set: cell-based, Canis lupus familiaris. Conditions: dog. In short, it runs like this:
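Uninfected MDCK cultures in FCS-free Ultra MDCK medium with trypsin received five-fold compound dilutions (up to […]) for 3–6 days at 35 °C. Microscopy scored morphology, and MCC was taken as the lowest concentration causing minimal rounding, shrinking or lysis.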

In data set [10] the test system is Vero. The experiment in a line: Cytotoxicity against African green monkey Vero cells assessed as reduction in cell viability measured after 3 to 6 days by MTS assay. It is filed as cell-based. Conditions: chlorocebus sabaeus.
In data set [11] the test system is Coxsackievirus B4. The data set is described as follows: Antiviral activity against Coxsackie B4 virus infected in human HeLa cells assessed as inhibition of virus-induced cytopathic effect after 3 to 6 days by MTS assay. Type of data set: functional, organism-based.
The subject of data set [12] is Human adenovirus 2. The data set is described as follows: Antiviral activity against Human adenovirus type 2 infected in human HEL299 cells assessed as inhibition of virus-induced cytopathic effect after 3 to 6 days by MTS assay. Type of data set: functional, organism-based.
The subject of data set [13] is Human coronavirus 229E. The data set is described as follows: Antiviral activity against Human coronavirus 229E infected in human HEL299 cells assessed as inhibition of virus-induced cytopathic effect after 3 to 6 days by MTS assay. It is filed as functional, organism-based.
In data set [14] the test system is Influenza B virus. The experiment in a line: Antiviral activity against Influenza B virus B/Ned/537/05 infected in MDCK cells assessed as protection against virus-induced reduction in cell viability after 3 to 6 days by MTS assay. It is filed as functional, organism-based. Conditions: B/Ned/537/05, MDCK. In short, it runs like this: as §1
For data set [15], the system named is Mammalian orthoreovirus 1. The data set is described as follows: Antiviral activity against Reovirus-1 infected in African green monkey Vero cells assessed as inhibition of virus-induced cytopathic effect after 3 to 6 days by MTS assay. Type of data set: functional, organism-based.
Data set [16] has as its system Human immunodeficiency virus. The data set is described as follows: Antiviral activity against HIV. Type of data set: functional, organism-based.
The test system of data set [17] is Yellow fever virus. The experiment in a line: Antiviral activity against Yellow fever virus infected in African green monkey Vero cells assessed as inhibition of virus-induced cytopathic effect after 3 to 6 days by MTS assay. Type of data set: functional, organism-based.
Data set [18] relates to Vaccinia virus. The data set is described as follows: Antiviral activity against Vaccinia virus infected in human HEL299 cells assessed as inhibition of virus-induced cytopathic effect after 3 to 6 days by MTS assay. It is filed as functional, organism-based. Conditions: Orthopoxvirus vaccinia.
Data set [19] concerns Vesicular stomatitis virus. The data set is described as follows: Antiviral activity against Vesicular stomatitis virus infected in human HEL299 cells assessed as inhibition of virus-induced cytopathic effect after 3 to 6 days by MTS assay. Type of data set: functional, organism-based.
The subject of data set [20] is Human alphaherpesvirus 2. The data set is described as follows: Antiviral activity against Herpes simplex virus type 2 infected in human HEL299 cells assessed as inhibition of virus-induced cytopathic effect after 3 to 6 days by MTS assay. It is filed as functional, organism-based.

Active and inactive are the calls of the source. No cut-off for these calls is given here. Some results are limits rather than exact numbers.

`CCCN1C(N)=NC(N)=NC12CCN(S(=O)(=O)CCC)CC2`: the result in data set [1], in data set [2], in [3], in data set [7], in data set [11] and in data set [12] was inactive. Besides, the outcome in [13], in data set [15], in [16], in data set [17], in data set [18] and in data set [19] was inactive. Further, the result in [20] was inactive. Further, the MCC in data set [4] and in [9] was greater than 100 µM in each case. The EC50 in [5], in [8] and in data set [14] was greater than 100 µM in each case. The half-maximal cytotoxic concentration (CC50) in [6] is greater than 100 µM. Besides, in data set [10], the Activity result is “Non-Toxic”.

Consider `CCCN1C(N)=NC(N)=NC12CCN(C(=O)NCCC(=O)OCC)CC2`, for which the outcome in data set [1], in data set [2], in [3], in [7], in data set [11] and in data set [12] was inactive. Further, the result in data set [13], in [15], in data set [16], in data set [17], in [18] and in data set [19] was inactive. Further, the outcome in [20] was inactive. Besides, the MCC in data set [4] and in data set [9] was greater than 100 µM in each case. The half-maximal effective concentration (EC50) in data set [5], in data set [8] and in data set [14] was greater than 100 µM each time. Further, in data set [6], the CC50 is greater than 100 µM. The Activity result in data set [10] is “Non-Toxic”.

Take `COc1cccc(N2C(N)=NC(N)=NC23CCN(C(=O)OC(C)(C)C)CC3)c1`: the outcome in [1], in data set [2], in data set [3], in data set [7], in data set [11] and in data set [12] was inactive. Moreover, the result in data set [13], in data set [15], in data set [16], in data set [17], in data set [18] and in data set [19] was inactive. Also, the outcome in data set [20] was inactive. Moreover, the MCC is greater than 100 µM in data set [4] and no less than 100 µM in data set [9]. Further, the EC50 is 87 µM in [5], greater than 100 µM in [8] and 39 µM in data set [14]. Also, in data set [6], the 50% cytotoxic concentration (CC50) was greater than 100 µM. Further, the Activity result in [10] is given as “Non-Toxic”.

Turning to `NC1=NC2(CCNCC2)N(c2cccc(Cl)c2)C(N)=N1`, the outcome in data set [1], in [2], in [3], in data set [7], in data set [11] and in data set [12] was inactive. Also, the result in data set [13], in data set [15], in data set [16], in [17], in [18] and in data set [19] was inactive. For the same compound, the outcome in data set [20] was inactive. Also, the MCC in [4] and in [9] was greater than 100 µM throughout. The 50% effective concentration (EC50) in data set [5], in data set [8] and in data set [14] was greater than 100 µM throughout. Moreover, in data set [6], the 50% cytotoxic concentration (CC50) is greater than 100 µM. Besides, the Activity entry in data set [10] is recorded as “Non-Toxic”.

`NC1=NC2(CCN(C(=O)C3CCC3)CC2)N(c2cccc(Cl)c2)C(N)=N1`: the outcome in [1], in data set [2], in data set [3], in [7], in [11] and in data set [12] was inactive. Besides, the result in data set [13], in [15], in data set [16], in [17], in [18] and in data set [19] was inactive. Moreover, in data set [20], the outcome was inactive. In addition, the MCC in [4] is greater than 100 µM; in data set [9], no less than 20 µM. Further, the values for the EC50 in data set [5], in [8] and in data set [14] were 35 µM, greater than 100 µM and 7.7 µM, respectively. Besides, the CC50 in data set [6] is greater than 100 µM. Besides, the Activity result in data set [10] was “Non-Toxic”.

Consider `Cl.NC1=NC2(CCCN(Cc3ccccc3)C2)N(c2ccc(Cl)cc2)C(N)=N1` (stereo not given), for which the result in [1], in data set [2], in data set [3], in data set [7], in [11] and in data set [12] was inactive. In addition, the outcome in data set [13], in data set [15], in [16], in data set [17], in data set [18] and in [19] was inactive. Also, the result in data set [20] was inactive. Also, the MCC in [4] and in data set [9] was 100 µM in each case. For the same compound, the EC50 in data set [5], in data set [8] and in data set [14] was greater than 100 µM in each case. In data set [6], the CC50 was 45 µM. For the same compound, the Activity entry in data set [10] was “Non-Toxic”.

For `COCCN1C(N)=NC(N)=NC12CCN(C(=O)C1CC1)CC2`, the result in [1], in data set [2], in data set [3], in [7], in [11] and in [12] was inactive. The result in data set [13], in [15], in data set [16], in data set [17], in [18] and in data set [19] was inactive. Also, the outcome in data set [20] was inactive. In addition, the MCC in [4] and in data set [9] was greater than 100 µM throughout. For the same compound, the EC50 in data set [5], in [8] and in data set [14] was greater than 100 µM throughout. Moreover, the CC50 in [6] was greater than 100 µM. For the same compound, the Activity result in data set [10] is “Non-Toxic”.

Regarding `CCCCC(=O)N1CCC2(CC1)N=C(N)N=C(N)N2c1cccc(OC)c1`, the outcome in data set [1], in [2], in data set [3], in [7], in data set [11] and in data set [12] was inactive. For the same compound, the result in [13], in data set [15], in data set [16], in data set [17], in [18] and in data set [19] was inactive. Further, in data set [20], the result was inactive. Besides, the MCC in [4] was greater than 100 µM; in data set [9], no less than 100 µM. The EC50 in data set [5] was greater than 100 µM; in data set [8] it was greater than 100 µM; in data set [14] it was 28 µM. For the same compound, the CC50 in data set [6] is greater than 100 µM. The Activity result in [10] is recorded as “Non-Toxic”.

What is called EC50 is the concentration that produces a half-maximal response. In general, CC50 refers to the concentration at which the toxic effect on the cells reaches its halfway point.

Values taken from ChEMBL document CHEMBL4152296, “Synthesis, biological evaluation and molecular modeling of novel azaspiro dihydrotriazines as influenza virus inhibitors targeting the host factor dihydrofolate reductase (DHFR)” (Eur J Med Chem, 2018).
